# Measurements collected from several papers.
# Protocols differ between the studies behind these lines.
# Cell line: NCI-H522
# Observed: cell growth or viability
Compound,method,tested at,time,endpoint,value
COc1ccc(C2=Nn3c(NN=C4C(=O)Nc5ccc(OC)cc54)nnc3SC2)cc1,SRB,10 µM,,inhibition,25%
CCCc1n(Cc2ccc3ccccc3n2)cc[n+]1Cc1ccc2ccccc2n1,SRB,,,TGI,4300 nM
COc1ccc(C(=O)/C=C/c2ccc3ccccc3c2)cc1S(N)(=O)=O,SRB,10 µM,,inhibition,163%
CCc1n(Cc2ccc3ccccc3n2)cc[n+]1Cc1ccc2ccccc2n1,SRB,,,TGI,1490 nM
COc1ccccc1/C=C/C(=O)c1ccc(OC)c(S(N)(=O)=O)c1,SRB,10 µM,,inhibition,110%
Cc1cc(C)n(C(=S)[S][Au][PH](CCCCCC[PH]([Au][S]C(=S)n2nc(C)cc2C)(c2ccccc2)c2ccccc2)(c2ccccc2)c2ccccc2)n1,SRB,,,GI50,1240 nM
COc1cccc(Oc2ccccc2NC(=O)CNC(=O)c2cccc3ccccc23)c1,SRB,,48 h,GI50,178 nM
COc1ccc(C(=O)/C=C/c2cccc(Br)c2)cc1S(N)(=O)=O,SRB,,48 h,GI50,1600 nM
COc1ccc(-c2ccc(-c3ccc(C(=N)N)nc3)s2)cc1Cl,SRB,,,GI50,2100 nM
c1ccc2cc(Cn3cc[n+](Cc4ccc5ccccc5c4)c3)ccc2c1,SRB,,,TGI,3110 nM
COc1ccc(C(=O)/C=C/c2cccnc2)cc1S(N)(=O)=O,SRB,,48 h,GI50,10500 nM
O=C1NCCc2[nH]c(-c3ccncc3)cc21,,,,IC50,> 10000 nM
Cc1n(Cc2ccc3ccccc3n2)cc[n+]1Cc1ccc2ccccc2c1,SRB,,,TGI,1460 nM
COc1ccc(C2=Nn3c(NN=C4C(=O)Nc5ccc(Cl)cc54)nnc3SC2)cc1,SRB,10 µM,,inhibition,34%
